Source: ChEMBL document CHEMBL2029301, “Development of a series of 3-hydroxyquinolin-2(1H)-ones as selective inhibitors of HIV-1 reverse transcriptase associated RNase H activity” (Bioorg Med Chem Lett, 2012)
Activity calls are given as the source filed them. No cut-off for these calls is given here.

Legend:
[1] = target: T1, Human immunodeficiency virus type 1 reverse transcriptase (Human immunodeficiency virus 1, UniProt Q72547); assay: Inhibition of HIV1 reverse transcriptase RNase H activity
[2] = target: Human immunodeficiency virus type 1 reverse transcriptase (Human immunodeficiency virus 1) (UniProt Q72547); assay: Inhibition of HIV1 reverse transcriptase RNase H activity assessed as remaining activity at 100 uM
Method in brief: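 In vitro HIV-1 RT-associated RNase H activity measured with compound at 100 µM, expressed as percentage of remaining enzyme activity.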

[3] = test system: Human immunodeficiency virus 1; assay: Antiviral activity against HIV1 infected in MT4 cells assessed as inhibition of virus-induced cytopathic effect; type: functional, organism-based; settings: Human immunodeficiency virus 1, MT4
[4] = Cytotoxicity against human MT4 cells; type: cell-based
[5] = target: T1, Human immunodeficiency virus type 1 reverse transcriptase; assay: Inhibition of HIV1 reverse transcriptase associated RNA dependent polymerase activity
Method in brief: (§1)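 Mg-dependent HIV-1 integrase and RT RNA-dependent DNA polymerase activities measured in vitro, with compounds tested at concentrations up to 250 µM.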

[6] = target: Human immunodeficiency virus type 1 integrase (Human immunodeficiency virus 1, UniProt Q7ZJM1); assay: Inhibition of HIV1 integrase; method in brief: as §1
[7] = test system: Human immunodeficiency virus 1; assay: Binding affinity to HIV1 Reverse transcriptase RNase H domain p15 assessed as intrinsic fluorescence quenching at 100 uM by fluorimetry
Method in brief: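 Recombinant isolated HIV-1 RT RNase H domain (p15) excited at 290 nm to maximise the tryptophan signal. Ligand binding at the active site is read as quenching of intrinsic fluorescence. HTHI (2-hydroxy-1,2,3,4-tetrahydroisoquinoline-1,3-dione) serves as positive control.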

[8] = target: Human immunodeficiency virus type 1 reverse transcriptase (Human immunodeficiency virus 1) (UniProt Q72547); assay: Selectivity ratio of IC50 for HIV1 reverse transcriptase associated RNA dependent polymerase activity to IC50 for reverse transcriptase Rnase H activity
[9] = test system: Human immunodeficiency virus 1; assay: Selectivity ratio of IC50 for HIV1 integrase to IC50 for reverse transcriptase Rnase H activity

Sequence of Human immunodeficiency virus type 1 integrase (Q7ZJM1 whole entry): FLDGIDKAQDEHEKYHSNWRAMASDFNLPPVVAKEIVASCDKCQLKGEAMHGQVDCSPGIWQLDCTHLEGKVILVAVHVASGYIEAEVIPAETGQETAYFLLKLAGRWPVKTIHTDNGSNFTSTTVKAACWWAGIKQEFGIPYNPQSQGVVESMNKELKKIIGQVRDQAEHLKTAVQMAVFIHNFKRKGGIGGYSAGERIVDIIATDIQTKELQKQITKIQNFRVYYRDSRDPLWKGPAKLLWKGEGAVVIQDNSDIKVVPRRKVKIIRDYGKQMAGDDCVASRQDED

SMILES: CCOC(=O)c1c(O)c(=O)[nH]c2ccc(Cl)cc12
- IC50 [1]: > 100 µM
- Activity [2]: 100%
- EC50 [3]: > 117 µM
- CC50 [4]: 117 µM

SMILES: O=C(NCc1ccc(F)cc1)c1c(O)c(=O)[nH]c2ccc(F)cc12
- IC50 [1]: 22 µM
- EC50 [3]: > 24 µM
- CC50 [4]: 24 µM
- IC50 [5]: > 250 µM
- IC50 [6]: > 250 µM

SMILES: CCOC(=O)c1c(O)c(O)nc2ccccc12
- IC50 [1]: 16 µM
- EC50 [3]: > 210 µM
- CC50 [4]: 210 µM

SMILES: O=c1[nH]c2ccccc2cc1O
- Activity [2]: 97%
- CC50 [4]: 115 µM

SMILES: O=C(O)c1c(O)c(=O)[nH]c2ccc(F)cc12
- IC50 [1]: > 100 µM
- Activity [2]: 100%
- EC50 [3]: > 250 µM
- CC50 [4]: 250 µM

SMILES: CCOC(=O)c1c(O)c(=O)[nH]c2ccc([N+](=O)[O-])cc12
- IC50 [1]: 64 µM
- EC50 [3]: > 118 µM
- CC50 [4]: 118 µM

SMILES: COc1ccc(CNC(=O)c2c(O)c(=O)[nH]c3c(F)cccc23)cc1
- IC50 [1]: 74 µM
- EC50 [3]: > 8 µM
- CC50 [4]: 8 µM

SMILES: CCOC(=O)c1c(O)c(=O)[nH]c2c(F)cccc12
- IC50 [1]: > 100 µM
- Activity [2]: 100%
- EC50 [3]: > 238 µM
- CC50 [4]: 238 µM

SMILES: COc1ccc(CNC(=O)c2c(O)c(=O)[nH]c3ccc(F)cc23)cc1
- IC50 [1]: 19 µM
- EC50 [3]: > 29 µM
- CC50 [4]: 29 µM
- IC50 [5]: > 250 µM
- IC50 [6]: > 250 µM

SMILES: O=C(NCc1ccc(F)cc1)c1c(O)c(=O)[nH]c2ccccc12
- IC50 [1]: 19 µM
- EC50 [3]: > 29 µM
- CC50 [4]: 29 µM
- IC50 [5]: > 250 µM
- IC50 [6]: > 250 µM
- Activity [7]: Active

SMILES: O=C(O)c1c(O)c(O)nc2ccccc12
- IC50 [1]: 59 µM
- EC50 [3]: > 250 µM
- CC50 [4]: > 250 µM

SMILES: O=C(O)c1c(O)c(=O)[nH]c2ccc([N+](=O)[O-])cc12
- IC50 [1]: 97 µM
- EC50 [3]: > 250 µM
- CC50 [4]: > 250 µM

SMILES: O=C(NCc1ccc(F)cc1)c1c(O)c(=O)[nH]c2ccc(Cl)cc12
- IC50 [1]: 18 µM
- EC50 [3]: > 28 µM
- CC50 [4]: 28 µM
- IC50 [5]: > 250 µM
- IC50 [6]: > 250 µM
- Ratio IC50 [8]: > 14
- Ratio IC50 [9]: > 14

SMILES: O=C(O)c1c(O)c(=O)[nH]c2c(F)cccc12
- IC50 [1]: > 100 µM
- Activity [2]: 88%
- EC50 [3]: > 250 µM
- CC50 [4]: > 250 µM

SMILES: CCOC(=O)c1c(O)c(=O)[nH]c2ccc(N)cc12
- IC50 [1]: > 100 µM
- Activity [2]: 100%
- EC50 [3]: > 250 µM
- CC50 [4]: 250 µM

SMILES: O=C(O)c1c(O)c(=O)[nH]c2ccc(Cl)cc12
- IC50 [1]: > 100 µM
- Activity [2]: 100%
- EC50 [3]: > 250 µM
- CC50 [4]: > 250 µM

SMILES: O=C(NCc1ccc(F)cc1)c1c(O)c(=O)[nH]c2c(F)cccc12
- IC50 [1]: 75 µM
- EC50 [3]: > 6.8 µM
- CC50 [4]: 8 µM

SMILES: CCOC(=O)c1c(O)c(=O)[nH]c2ccc(F)cc12
- IC50 [1]: > 100 µM
- Activity [2]: 100%
- EC50 [3]: > 134 µM
- CC50 [4]: 134 µM

SMILES: CCCCCCNC(=O)c1c(O)c(=O)[nH]c2c(F)cccc12
- IC50 [1]: 49 µM
- EC50 [3]: > 22 µM
- CC50 [4]: 22 µM
